# Where two headings read alike, the source gives them in different places.
# Legend:
# [1] = tested on: LS-174T colorectal cancer cells; assay: cells; conditions: Homo sapiens, LS174T, 72 h, read-out: viability drop compared to control cells
# HT-29 cells [2] = assay: cells; conditions: Homo sapiens, HT-29, 72 h; for viability at 10 µM: read-out: viability drop compared to control cells
# [3] = tested on: mixture of tyrosine kinases extracted from HT-29 cell line; format: biochemical, human; conditions: 10 μM
# purified Src kinase = purified Src kinase (Homo sapiens, UniProt P12931); assay: biochemical; conditions: for inhibition at 10 µM: read-out: Src kinase inhibition
# HCT-116 cells [4] = assay: Annexin V-FITC/PI apoptosis/necrosis assessment, HCT-116; format: cell-based, human; conditions: 10 μM, 48 h, versus control
# In short: (§1)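 Human colorectal cancer cells were exposed to 10 μM test compound for 48 h, then stained with annexin V-FITC/PI and analysed by flow cytometry to separate apoptotic from necrotic cells. Each population is expressed as a percentage of total events and compared with untreated control. Values are mean ± SD, n = 3.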
# HT-29 cells [5] = assay: Cell cycle distribution by DNA cytometry, HT-29; format: cell-based, human; conditions: 10 μM, 48 h; for cells in S-phase: control 27.3 ± 0.6%; for cell population in G0/G1-phase: control 53.4 ± 2.7%; for cell population in G2/M-phase: control 19.3 ± 1.6%
# HCT-116 cells [6] = assay: Cell cycle distribution by DNA cytometry, HCT-116; format: cell-based, human; conditions: 10 μM, 48 h
# HCT-116 cells [7] = assay: Cyto-ID autophagy assessment, HCT-116; format: cell-based, human; conditions: 10 μM, 48 h
# HT-29 cells [8] = assay: Annexin V-FITC/PI apoptosis/necrosis assessment, HT-29; format: cell-based, human; conditions: 10 μM, 48 h, versus control
# In short: as §1
# HCT-116 cells [9] = assay: cells; conditions: Homo sapiens, HCT-116, 72 h; for IC50: 72 h; for viability at 10 µM: read-out: viability drop compared to control cells
# HT-29 cells [10] = assay: Cyto-ID autophagy assessment, HT-29; format: cell-based, human; conditions: for inhibition at 10 µM: Homo sapiens, HT-29, 48 h, read-out: inhibition of autophagy
# HCT-116 cells [11] = conditions: 72 h; for viability drop compared to control cells: 100 μM
# [12] = tested on: LS-174T colorectal cancer cells; conditions: 100 μM; 72 h
# HT-29 cells [13] = conditions: 72 h; for viability drop compared to control cells: 100 μM
# Chain of purified Src kinase (P12931 whole entry, looked up): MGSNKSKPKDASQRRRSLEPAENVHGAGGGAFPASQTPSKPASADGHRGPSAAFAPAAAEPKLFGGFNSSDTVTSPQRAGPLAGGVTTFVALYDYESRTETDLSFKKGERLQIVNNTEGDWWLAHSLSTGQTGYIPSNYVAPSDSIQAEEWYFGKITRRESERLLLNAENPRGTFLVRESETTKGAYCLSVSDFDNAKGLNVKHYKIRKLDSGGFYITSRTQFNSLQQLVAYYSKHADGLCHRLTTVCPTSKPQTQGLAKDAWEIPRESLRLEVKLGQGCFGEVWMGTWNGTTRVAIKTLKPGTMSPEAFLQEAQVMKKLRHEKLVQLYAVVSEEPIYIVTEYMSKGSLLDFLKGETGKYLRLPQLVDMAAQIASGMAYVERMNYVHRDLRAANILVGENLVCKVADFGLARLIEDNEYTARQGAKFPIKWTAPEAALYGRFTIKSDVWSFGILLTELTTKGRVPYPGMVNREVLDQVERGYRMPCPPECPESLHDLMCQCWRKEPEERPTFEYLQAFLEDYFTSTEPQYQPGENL
smiles,measurement,setting,value
COc1cc(C)cc(-c2nc(Nc3cc(C(F)(F)F)cc(C(F)(F)F)c3)ncc2-c2ccnc(Cl)c2)c1 [Compound 7],viability at 100 µM,[1],> 50%
same,IC50,HT-29 cells [2],9.4 ± 0.5 µM
same,viability at 10 µM,HT-29 cells [2],> 50%
same,multi-kinase inhibitory effect,[3],37.4 ± 3.7%
same,Src kinase inhibitory activity in words (dose-response),purified Src kinase,moderate inhibitory activity
same,inhibition at 10 µM,purified Src kinase,42.3 ± 10.3%
same,increase of necrotic cell population,HCT-116 cells [4],3.4 folds
COc1cc(C)cc(-c2nc(Nc3cc(C(F)(F)F)cc(C(F)(F)F)c3)ncc2-c2ccnc(-c3ccccc3)c2)c1 [Compound 8a],multi-kinase inhibitory effect,[3],23 ± 0.4%
same,Src kinase selectivity index,purified Src kinase,2.4
same,inhibition at 10 µM,purified Src kinase,54 ± 0.6%
COc1cc(C)cc(-c2nc(Nc3cc(C(F)(F)F)cc(C(F)(F)F)c3)ncc2-c2ccnc(-c3cccnc3)c2)c1 [Compound 8b],cells in S-phase,HT-29 cells [5],21.0 ± 0.9%
same,cell population in G0/G1-phase,HT-29 cells [5],58.8 ± 1.8%
same,IC50,HT-29 cells [2],11.3 ± 0.5 µM
same,viability at 10 µM,HT-29 cells [2],35 to 45%
same,multi-kinase inhibitory effect,[3],26.6 ± 2.4%
same,cells in S-phase,HCT-116 cells [6]; control 36.4 ± 4.1%,22.8 ± 2.3%
same,cells in G0/G1-phase,HCT-116 cells [6]; control 39.5 ± 4.6%,50.2 ± 1.0%
same,autophagic signal higher than control cells,HCT-116 cells [7],54%
same,increase of apoptotic cell population,HT-29 cells [8],2.5 folds
same,IC50,HCT-116 cells [9],> 25 µM
same,viability at 10 µM,HCT-116 cells [9],30 to 45%
same,EC50,purified Src kinase,1.3 ± 0.3 µM
same,Src kinase selectivity index,purified Src kinase,2.9
same,inhibition at 10 µM,purified Src kinase,77.8 ± 1.3%
same,inhibition at 10 µM,HT-29 cells [10],21%
same,increase of apoptotic cell population,HCT-116 cells [4],3.8 folds
same,increase of necrotic cell population,HCT-116 cells [4],2.9 folds
same,IC50,HCT-116 cells [11],32.4 ± 2.8 µM
same,R (resistance fraction),HCT-116 cells [11],3.7 ± 0.9%
COc1cc(C)cc(-c2nc(Nc3cc(C(F)(F)F)cc(C(F)(F)F)c3)ncc2-c2ccnc(-c3cccc(C(C)=O)c3)c2)c1 [Compound 8c],viability at 10 µM,HT-29 cells [2],35 to 45%
COc1cc(C)cc(-c2nc(Nc3cc(C(F)(F)F)cc(C(F)(F)F)c3)ncc2-c2ccnc(-c3ccc(C#N)cc3)c2)c1 [Compound 8f],viability at 10 µM,[1],> 50%
same,viability at 100 µM,[1],> 50%
same,viability at 10 µM,HT-29 cells [2],> 50%
same,viability at 10 µM,HCT-116 cells [9],> 50%
COc1cc(C)cc(-c2nc(Nc3cc(C(F)(F)F)cc(C(F)(F)F)c3)ncc2-c2ccnc(-c3ccc(N(C)C)cc3)c2)c1 [Compound 8g],viability at 100 µM,[1],> 50%
same,viability at 10 µM,HT-29 cells [2],> 50%
same,multi-kinase inhibitory effect,[3],33.1 ± 0.4%
same,viability at 10 µM,HCT-116 cells [9],30 to 45%
same,inhibition at 10 µM,purified Src kinase,28.5 ± 1.2%
COc1cc(C)cc(-c2nc(Nc3cc(C(F)(F)F)cc(C(F)(F)F)c3)ncc2-c2ccnc(-c3ccc(N(c4ccccc4)c4ccccc4)cc3)c2)c1 [Compound 8h],viability drop compared to control cells,[12],failed to show any considerable antiproliferative/cytotoxic effects
same,viability drop compared to control cells,HCT-116 cells [11],failed to show any considerable antiproliferative/cytotoxic effects
same,viability drop compared to control cells,HT-29 cells [13],failed to show any considerable antiproliferative/cytotoxic effects
COc1cc(C)cc(-c2nc(Nc3cc(C(F)(F)F)cc(C(F)(F)F)c3)ncc2-c2ccnc(-c3ccc(Oc4ccccc4)cc3)c2)c1 [Compound 8j],multi-kinase inhibitory effect,[3],26 ± 0.5%
same,Src kinase selectivity index,purified Src kinase,2.1
same,inhibition at 10 µM,purified Src kinase,54.9 ± 1.6%
Cc1cc(O)cc(-c2nc(Nc3cc(C(F)(F)F)cc(C(F)(F)F)c3)ncc2-c2ccnc(-c3ccccc3)c2)c1 [Compound 10a],cell population in G2/M-phase,HT-29 cells [5],24.8 ± 0.4%
same,cells in S-phase,HT-29 cells [5],29.8 ± 0.6%
same,cell population in G0/G1-phase,HT-29 cells [5],45.4 ± 0.6%
same,IC50,HT-29 cells [2],9.9 ± 0.3 µM
same,viability at 10 µM,HT-29 cells [2],> 50%
same,multi-kinase inhibitory effect,[3],24.7 ± 4.6%
same,IC50,HCT-116 cells [9],10.3 ± 0.6 µM
same,viability at 10 µM,HCT-116 cells [9],30 to 45%
same,Src kinase inhibitory activity in words (dose-response),purified Src kinase,completely inactive
same,inhibition at 10 µM,HT-29 cells [10],24%
same,increase of apoptotic cell population,HCT-116 cells [4],7.5 folds
same,increase of necrotic cell population,HCT-116 cells [4],4.0 folds
Cc1cc(O)cc(-c2nc(Nc3cc(C(F)(F)F)cc(C(F)(F)F)c3)ncc2-c2ccnc(-c3cccnc3)c2)c1 [Compound 10b],cell population in G2/M-phase,HT-29 cells [5],25.1 ± 0.6%
same,cells in S-phase,HT-29 cells [5],23.0 ± 0.5%
same,IC50,HT-29 cells [2],6.4 ± 0.5 µM
same,viability at 10 µM,HT-29 cells [2],> 50%
same,autophagic signal higher than control cells,HCT-116 cells [7],30%
same,increase of apoptotic cell population,HT-29 cells [8],2.3 folds
same,IC50,HCT-116 cells [9],> 25 µM
same,viability at 10 µM,HCT-116 cells [9],30 to 45%
same,Src kinase inhibitory activity in words (dose-response),purified Src kinase,completely inactive
same,increase of apoptotic cell population,HCT-116 cells [4],4.7 folds
same,increase of necrotic cell population,HCT-116 cells [4],2.4 folds
same,IC50,HCT-116 cells [11],25.9 ± 1.3 µM
same,R (resistance fraction),HCT-116 cells [11],<1%
CC(=O)c1cccc(-c2cc(-c3cnc(Nc4cc(C(F)(F)F)cc(C(F)(F)F)c4)nc3-c3cc(C)cc(O)c3)ccn2)c1 [Compound 10c],viability at 10 µM,[1],> 50%
same,viability at 100 µM,[1],> 50%
same,viability at 10 µM,HT-29 cells [2],35 to 45%
same,viability at 10 µM,HCT-116 cells [9],30 to 45%
CC(=O)c1ccc(-c2cc(-c3cnc(Nc4cc(C(F)(F)F)cc(C(F)(F)F)c4)nc3-c3cc(C)cc(O)c3)ccn2)cc1 [Compound 10d],viability at 10 µM,[1],> 50%
same,viability at 100 µM,[1],> 50%
same,viability at 10 µM,HT-29 cells [2],35 to 45%
Cc1cc(O)cc(-c2nc(Nc3cc(C(F)(F)F)cc(C(F)(F)F)c3)ncc2-c2ccnc(-c3ccc(C#N)cc3)c2)c1 [Compound 10f],IC50,HT-29 cells [2],7.2 ± 1.1 µM
same,multi-kinase inhibitory effect,[3],23.9 ± 7.4%
same,autophagic signal higher than control cells,HCT-116 cells [7],99%
same,increase of apoptotic cell population,HT-29 cells [8],1.7 folds
same,IC50,HCT-116 cells [9],9.2 ± 0.8 µM
same,viability at 10 µM,HCT-116 cells [9],30 to 45%
same,Src kinase inhibitory activity in words (dose-response),purified Src kinase,completely inactive
same,increase of apoptotic cell population,HCT-116 cells [4],15.2 folds
same,increase of necrotic cell population,HCT-116 cells [4],3.7 folds
Cc1cc(O)cc(-c2nc(Nc3cc(C(F)(F)F)cc(C(F)(F)F)c3)ncc2-c2ccnc(-c3ccc(N(C)C)cc3)c2)c1 [Compound 10g],viability at 100 µM,[1],> 50%
same,IC50,HT-29 cells [2],24.2 ± 2.1 µM
same,multi-kinase inhibitory effect,[3],39 ± 0.4%
same,IC50,HCT-116 cells [9],9.4 ± 0.9 µM
same,viability at 10 µM,HCT-116 cells [9],30 to 45%
same,EC50,purified Src kinase,3.7 ± 0.7 µM
same,inhibition at 10 µM,purified Src kinase,51.3 ± 9.8%
same,R (resistance fraction),HCT-116 cells [11],41.6 ± 3.2%
same,R (resistance fraction),HT-29 cells [13],12.9 ± 3.9%
Cc1cc(O)cc(-c2nc(Nc3cc(C(F)(F)F)cc(C(F)(F)F)c3)ncc2-c2ccnc(-c3ccc(N(c4ccccc4)c4ccccc4)cc3)c2)c1 [Compound 10h],viability drop compared to control cells,[12],failed to show any considerable antiproliferative/cytotoxic effects
same,viability drop compared to control cells,HCT-116 cells [11],failed to show any considerable antiproliferative/cytotoxic effects
same,viability drop compared to control cells,HT-29 cells [13],failed to show any considerable antiproliferative/cytotoxic effects
Cc1cc(O)cc(-c2nc(Nc3cc(C(F)(F)F)cc(C(F)(F)F)c3)ncc2-c2ccnc(-c3ccc(Oc4ccccc4)cc3)c2)c1 [Compound 10j],viability at 10 µM,[1],> 50%
same,viability at 100 µM,[1],> 50%
same,viability at 10 µM,HT-29 cells [2],35 to 45%
same,multi-kinase inhibitory effect,[3],30.2 ± 0.4%
same,viability at 10 µM,HCT-116 cells [9],30 to 45%
"CCN(CC)CCCC(C)Nc1ccnc2cc(Cl)ccc12 (stereo not drawn) [chloroquine, reference compound]",autophagic signal higher than control cells,HCT-116 cells [7],65%
same,effect on autophagy in words,"HT-29 cells [10]; HT-29, 10 μM, 48 h, Cyto-ID",induced autophagy

# Reference: paper PMC9066187 (RSC Advances, 2019)
